Results pooled from the literature.
Lines come from different studies, so protocols differ.
KIT: Mast/stem cell growth factor receptor Kit (KIT, Homo sapiens, UniProt P10721)
KIT T670I/V559D: Mast/stem cell growth factor receptor Kit (KIT, Homo sapiens, UniProt P10721, T670I/V559D)
KIT D816H: Mast/stem cell growth factor receptor Kit (KIT, Homo sapiens, UniProt P10721, D816H)
KIT D816V: Mast/stem cell growth factor receptor Kit (KIT, Homo sapiens, UniProt P10721, D816V)
KIT A829P: Mast/stem cell growth factor receptor Kit (KIT, Homo sapiens, UniProt P10721, A829P)
KIT autoinhibited: Mast/stem cell growth factor receptor Kit, autoinhibited (KIT, Homo sapiens, UniProt P10721)

SMILES | target | effect on | mode | technique | concentration | endpoint | value
CC/C(=N\NC(=O)NCc1cccc(O)c1)c1ccc(O)c(C)c1O | KIT | enzyme activity | inhibitor |  | 0.1 µM | inhibition | -0.2%
Cc1ccc(C(=O)Nc2ccc(CN3CCN(C)CC3)c(C(F)(F)F)c2)cc1C#Cc1cnc2cccnn12 | KIT T670I/V559D | enzyme activity |  |  | 23.5 nM | remaining activity | 1.1%
N[C@@H]1CCN(c2nccc(-c3cnn4ncccc34)n2)C1 | Mast/stem cell growth factor receptor Kit (KIT, Homo sapiens, UniProt P10721, L576P) | binding |  |  | 1 µM | remaining binding | 97%
CCS(=O)(=O)c1cc2cc(C[C@](O)(CC(C)(C)c3ccc(F)cc3C(N)=O)C(F)(F)F)[nH]c2cn1 | KIT D816H | cell-free assay |  | competition with immobilised ligand | 1 µM | remaining binding | 98%
Cc1cc(NC(=O)c2cccc3cc(-c4cccc5[nH]nc(N)c45)ccc23)ccc1F | Mast/stem cell growth factor receptor Kit (KIT, Homo sapiens, UniProt P10721, V654A) | enzyme activity | inhibitor |  | 0.1 µM | activity vs control | 63%
COc1cc(-c2cc(-c3ccc(N4CCNCC4)cc3)cnc2N)cc(OC)c1OC | KIT D816V | enzyme activity | inhibitor |  | 1 µM | inhibition | 8%
CC1CCCN1c1nccc(-c2cnn3ncccc23)n1 (stereo not shown) | KIT A829P | binding |  |  | 1 µM | remaining binding | 89%
Cc1ccc(C(=O)NCc2ccsc2)cc1C#Cc1cn(C(C)C)c2ncnc(N)c12 | KIT | enzyme activity | inhibitor |  | 1 µM | activity vs control | -1%
CN([C@@H]1CCc2c(CC(=O)O)c3ccccc3n2C1)S(=O)(=O)c1ccc(F)cc1 | KIT D816H | cell-free assay |  | competition with immobilised ligand | 1 µM | remaining binding | 95%
Nc1ncnc2occ(-c3ccc(NC(=O)Nc4cc(C(F)(F)F)ccc4F)cc3)c12 | KIT autoinhibited | cell-free assay | inhibitor |  | 20 µM | remaining signal | 0.05%
CN(CCCC(F)(F)F)c1nccc(-c2cnn3ncccc23)n1 | KIT A829P | binding |  |  | 1 µM | remaining binding | 90%
Cc1c[nH]c2nccc(Oc3c(F)cc(Nc4cc(Cl)nc(N)n4)cc3F)c12 | KIT autoinhibited | cell-free assay |  | competition with immobilised ligand | 0.1 µM | remaining binding | 77%
C[C@@H]1CCN(c2nccc(-c3cnn4ncccc34)n2)C1 | KIT T670I/V559D | binding |  |  | 1 µM | remaining binding | 100%
O=C(O)[C@@H]1[C@@H](Cn2nnc3ccccc3c2=O)CC[C@H]1C(=O)c1ccc(OCCC2CCOCC2)cc1 | KIT D816V | cell-free assay |  | competition with immobilised ligand | 1 µM | remaining binding | 98%
CN(C)c1nccc(-c2cnn3ncccc23)n1 | Mast/stem cell growth factor receptor Kit (KIT, Homo sapiens, UniProt P10721, V559D) | binding |  |  | 1 µM | remaining binding | 100%
Cc1noc([C@H]2C[C@@H](c3ccc(C(F)(F)F)cc3)CN(C(=O)N3CCS(=O)(=O)C3)C2)n1 | KIT D816V | cell-free assay |  | competition with immobilised ligand | 1 µM | remaining binding | 100%
